# Active and inactive are the calls of the source.
# Columns and labels:
# Mus musculus [1] = experiment: Toxicity in Swiss mouse assessed as motor impairment at 5 mg/kg, sc incubated for 15 mins measured for 180 secs by rotarod test; assay type: organism-based; conditions: in vivo, 0.05 h
# In short: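 Male Swiss mice (25−35 g) were preselected for staying at least 60 s on a Rotarod at 22 rpm (one of three trials). Diazepam was given at 5.0 mg/kg s.c. as the positive control. Local intraplantar treatments (15 pg/paw, or 20 μL vehicle of 0.1% Tween 20) were tested 3 h later. The Rotarod task lasted 180 s, n = 6.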
# Mus musculus [2] = experiment: Antinociceptive activity in PGE2-induced Swiss mouse model of mechanical hyperalgesia at 320 ng/paw administered as intraplantar injection pretreated for 15 mins followed by PGE2 challenge after 3 hrs by Von Frey filament assay; assay type: functional, organism-based
# In short: (§1)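 Male Swiss mice received intraplantar pretreatment, vehicle 20 μL of 0.1% Tween 20. After 15 min the right paw was injected with PGE2 (100 ng/paw), dopamine (3 μg/paw) or dbcAMP (5 μg/paw). The 50% mechanical withdrawal threshold was measured by von Frey filaments, up-and-down method, before injection and 3 h after the stimulus; mean ± SEM, 5−8 animals.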
# Mus musculus [3] = experiment: Antinociceptive activity in dibutyryl cyclic AMP-induced Swiss mouse model of mechanical hyperalgesia at 320 ng/paw administered as intraplantar injection pretreated for 15 mins followed by dibutyryl cyclic AMP challenge after 3 hrs by Von Frey filament assay; assay type: functional, organism-based; in short: as §1
# Mus musculus [4] = experiment: Antinociceptive activity in dopamine-induced Swiss mouse model of mechanical hyperalgesia at 320 ng/paw administered as intraplantar injection pretreated for 15 mins followed by dopamine challenge after 3 hrs by Von Frey filament assay; assay type: functional, organism-based; in short: as §1
# Mus musculus [5] = experiment: Antiinflammatory activity in Swiss mouse assessed as inhibition of carrageenan-induced paw edema 30 ng/paw administered as intraplantar injection pretreated for 1 hr followed by carrageenan challenge measured after 1 to 4 hrs; assay type: functional, organism-based
# In short: (§2)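 Male Swiss mice, 25−35 g, given an intraplantar pretreatment in 0.1% Tween 20 vehicle. The right hind paw then received carrageenan, 300 μg in 50 μL sterile 0.9% saline, given subcutaneously; the contralateral paw received saline only. Paw thickness was read by digital micrometer 1 h before and 1, 2 and 4 h after carrageenan. The result is the thickness difference in μm; mean ± SEM, 5−8 animals.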
# Mus musculus [6] = experiment: Toxicity in Swiss mouse assessed as motor impairment at 15 pg/paw administered as intraplantar injection incubated for 3 hrs measured for 180 secs by rotarod test; assay type: organism-based; conditions: in vivo, other
# In short: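 Male Swiss mice were preselected for staying at least 60 s on a Rotarod at 22 rpm (one of three trials). They received intraplantar treatment (vehicle 20 μL of 0.1% Tween 20) and were tested on the Rotarod 3 h later for 180 s; mean ± SEM, n = 6.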
# Mus musculus [7] = experiment: Antinociceptive activity in PGE2-induced Swiss mouse model of mechanical hyperalgesia at 15 pg/paw administered as intraplantar injection pretreated for 15 mins followed by PGE2 challenge after 3 hrs by Von Frey filament assay; assay type: functional, organism-based; in short: as §1
# Mus musculus [8] = experiment: Antiinflammatory activity in Swiss mouse assessed as inhibition of carrageenan-induced paw edema administered as intraplantar injection pretreated for 1 hr followed by carrageenan challenge measured after 1 to 4 hrs; assay type: functional, organism-based; in short: as §2
# Mus musculus [9] = experiment: Antinociceptive activity in carrageenan-induced Swiss mouse model of mechanical hyperalgesia administered as intraplantar injection pretreated for 15 mins followed by carrageenan challenge after 3 hrs by Von Frey filament assay; assay type: functional, organism-based
# In short: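 Male Swiss mice were acclimatized 1 h on a wire mesh platform and given a basal von Frey up-and-down test (six measurements, 50% withdrawal threshold). Intraplantar treatment followed, 5−50 pg into the right paw, vehicle 0.1% Tween 20 in saline, 20 μL. After 15 min, carrageenan 300 μg/paw in 20 μL went into the right hindpaw. The threshold was remeasured at 3 h; mean ± SEM, 5−8 animals.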
# Mus musculus [10] = experiment: Antinociceptive activity in dopamine-induced Swiss mouse model of mechanical hyperalgesia at 15 pg/paw administered as intraplantar injection pretreated for 15 mins followed by dopamine challenge after 3 hrs by Von Frey filament assay; assay type: functional, organism-based; in short: as §1
# Mus musculus [11] = experiment: Antinociceptive activity in dibutyryl cyclic AMP-induced Swiss mouse model of mechanical hyperalgesia at 15 pg/paw administered as intraplantar injection pretreated for 15 mins followed by dibutyryl cyclic AMP challenge after 3 hrs by Von Frey filament assay; assay type: functional, organism-based; in short: as §1
# Mus musculus [12] = species on record: Mus musculus; experiment: Antinociceptive activity in Swiss mouse assessed as increase in thermal-stimulus induced paw withdrawal or licking latency at 15 pg/paw after 3 hrs by hot plate method; assay type: functional, organism-based
# In short: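 Male Swiss mice were preselected for a basal latency of 7−15 s on a 55 °C metal platform. They then received intraplantar treatment (vehicle 20 μL of 0.1% Tween 20) and were re-exposed at 3 h. The end point was paw withdrawal or licking, cutoff 30 s. Data are %MPE = (post − basal)/(cutoff − basal) × 100; mean ± SEM, n = 6.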
smiles,measurement,setting,value
CN1C(=O)CN=C(c2ccccc2)c2cc(Cl)ccc21 [DIAZEPAM],Activity,Mus musculus [1],Toxic
Cc1c(N(C)CS(=O)(=O)O)c(=O)n(-c2ccccc2)n1C,Activity,Mus musculus [2],Active
same,Activity,Mus musculus [3],Active
same,Activity,Mus musculus [4],Active
C[C@@H]1C[C@H]2[C@@H]3CCC4=CC(=O)C=C[C@]4(C)[C@@]3(F)[C@@H](O)C[C@]2(C)[C@@]1(O)C(=O)CO,inhibition,Mus musculus [5],Active
C=C1OC2=C(C(=O)C(=O)c3c(O)cccc32)C1(C)C,Activity,Mus musculus [6],Non-Toxic
same,Activity,Mus musculus [7],Active
same,inhibition,Mus musculus [8],Dose-dependent effect
same,Activity,Mus musculus [9],Dose-dependent effect
same,Activity,Mus musculus [10],Active
same,Activity,Mus musculus [11],inactive
same,Activity,Mus musculus [12],inactive
